# Where “and” joins values, the source holds several entries; their conditions need not be identical. Identical values can stand only once.
# Tested on: U2OS
# Assay: Multiplex assay against U2OS
# Type: toxicity, cell-based
# Details: human
# Procedure, shortened: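 Cells stained live at seeding with Hoechst33342, BioTracker Green Microtubule Cytoskeleton Dye, MitoTracker Red and Annexin V Alexa Fluor 680 were imaged on a CQ1 microscope at 37°C and 5% CO2 after compound addition. Their classification by CellPathfinder machine-learning gating ran from Hoechst high-intensity objects versus normal cells, to healthy, pyknosed or fragmented nuclei among normal cells, to mitotic or apoptotic among pyknosed cells. Tubulin, mitochondrial-mass and membrane-permeability phenotypes are per cents of healthy-nucleus cells.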
# [1] = 12 h, 1 µM, compound concentration 1 uM
# [2] = 12 h, 10 µM, compound concentration 10 uM
# [3] = 24 h, 1 µM, compound concentration 1 uM
# [4] = 24 h, 10 µM, compound concentration 10 uM
# [5] = 48 h, 1 µM, compound concentration 1 uM
# [6] = 48 h, 10 µM, compound concentration 10 uM
smiles,measurement,setting,value
c1cc(OCCCN2CCCCC2)ccc1CN1CCCCC1 [JNJ-5207852],Population Apoptotic (%),[1],76% and 58%
same,Population Fragmented Nuclei (%),[1],29% and 25%
same,Population Healthy Nuclei (%),[1],65% and 62%
same,Population Hoechst High Intensity Objects (%),[1],2% and 0%
same,Population Membrane Permeable-Phenotype (%),[1],5% and 7%
same,Population Mitochondria Different-Phenotype (%),[1],3%
same,Population Mitotic Cells (%),[1],23% and 41%
same,Population Normal (%),[1],97% and 99%
same,Population Pyknosed Nuclei (%),[1],5% and 11%
same,Population Tubulin-Different-Phenotype (%),[1],3%
same,Total Cell Count,[1],253 and 106
same,Population Apoptotic (%),[2],73% and 85%
same,Population Fragmented Nuclei (%),[2],34% and 13%
same,Population Healthy Nuclei (%),[2],57% and 80%
same,Population Hoechst High Intensity Objects (%),[2],2% and 4%
same,Population Membrane Permeable-Phenotype (%),[2],5% and 7%
same,Population Mitochondria Different-Phenotype (%),[2],3% and 9%
same,Population Mitotic Cells (%),[2],26% and 14%
same,Population Normal (%),[2],97% and 95%
same,Population Pyknosed Nuclei (%),[2],8% and 6%
same,Population Tubulin-Different-Phenotype (%),[2],3% and 6%
same,Total Cell Count,[2],228 and 120
same,Population Apoptotic (%),[3],84% and 66%
same,Population Fragmented Nuclei (%),[3],25% and 21%
same,Population Healthy Nuclei (%),[3],65% and 68%
same,Population Hoechst High Intensity Objects (%),[3],1% and 0%
same,Population Membrane Permeable-Phenotype (%),[3],3% and 4%
same,Population Mitochondria Different-Phenotype (%),[3],2%
same,Population Mitotic Cells (%),[3],16% and 33%
same,Population Normal (%),[3],98% and 100%
same,Population Pyknosed Nuclei (%),[3],8% and 10%
same,Population Tubulin-Different-Phenotype (%),[3],2% and 4%
same,Total Cell Count,[3],287 and 119
same,Population Apoptotic (%),[4],82% and 84%
same,Population Fragmented Nuclei (%),[4],28% and 10%
same,Population Healthy Nuclei (%),[4],62% and 80%
same,Population Hoechst High Intensity Objects (%),[4],1%
same,Population Membrane Permeable-Phenotype (%),[4],4% and 8%
same,Population Mitochondria Different-Phenotype (%),[4],3% and 5%
same,Population Mitotic Cells (%),[4],17% and 15%
same,Population Normal (%),[4],98%
same,Population Pyknosed Nuclei (%),[4],8%
same,Population Tubulin-Different-Phenotype (%),[4],3% and 8%
same,Total Cell Count,[4],271 and 157
same,Population Apoptotic (%),[5],82% and 76%
same,Population Fragmented Nuclei (%),[5],21% and 19%
same,Population Healthy Nuclei (%),[5],69% and 71%
same,Population Hoechst High Intensity Objects (%),[5],2% and 3%
same,Population Membrane Permeable-Phenotype (%),[5],4% and 9%
same,Population Mitochondria Different-Phenotype (%),[5],2% and 4%
same,Population Mitotic Cells (%),[5],17% and 23%
same,Population Normal (%),[5],97% and 96%
same,Population Pyknosed Nuclei (%),[5],8%
same,Population Tubulin-Different-Phenotype (%),[5],4% and 3%
same,Total Cell Count,[5],400 and 152
same,Population Apoptotic (%),[6],86% and 93%
same,Population Fragmented Nuclei (%),[6],22% and 14%
same,Population Healthy Nuclei (%),[6],70% and 78%
same,Population Hoechst High Intensity Objects (%),[6],2% and 1%
same,Population Membrane Permeable-Phenotype (%),[6],7% and 6%
same,Population Mitochondria Different-Phenotype (%),[6],3% and 2%
same,Population Mitotic Cells (%),[6],13% and 6%
same,Population Normal (%),[6],97% and 98%
same,Population Pyknosed Nuclei (%),[6],6%
same,Population Tubulin-Different-Phenotype (%),[6],5% and 4%
same,Total Cell Count,[6],345 and 245
Cc1nn(C)c2nc(NNC(=O)Nc3cc(Cl)nc(Cl)c3)cc(C(C)C)c12,Population Apoptotic (%),[1],76% and 72%
same,Population Fragmented Nuclei (%),[1],23% and 14%
same,Population Healthy Nuclei (%),[1],66% and 76%
same,Population Hoechst High Intensity Objects (%),[1],1% and 2%
same,Population Membrane Permeable-Phenotype (%),[1],5% and 10%
same,Population Mitochondria Different-Phenotype (%),[1],3% and 7%
same,Population Mitotic Cells (%),[1],24% and 27%
same,Population Normal (%),[1],98% and 97%
same,Population Pyknosed Nuclei (%),[1],9% and 8%
same,Population Tubulin-Different-Phenotype (%),[1],2% and 7%
same,Total Cell Count,[1],268 and 131
same,Population Apoptotic (%),[2],77% and 47%
same,Population Fragmented Nuclei (%),[2],21% and 15%
same,Population Healthy Nuclei (%),[2],56% and 63%
same,Population Hoechst High Intensity Objects (%),[2],7% and 4%
same,Population Membrane Permeable-Phenotype (%),[2],75% and 57%
same,Population Mitochondria Different-Phenotype (%),[2],46% and 63%
same,Population Mitotic Cells (%),[2],22% and 52%
same,Population Normal (%),[2],92% and 95%
same,Population Pyknosed Nuclei (%),[2],21%
same,Population Tubulin-Different-Phenotype (%),[2],80% and 77%
same,Total Cell Count,[2],222 and 104
same,Population Apoptotic (%),[3],80% and 93%
same,Population Fragmented Nuclei (%),[3],20% and 17%
same,Population Healthy Nuclei (%),[3],71% and 73%
same,Population Hoechst High Intensity Objects (%),[3],0% and 2%
same,Population Membrane Permeable-Phenotype (%),[3],4% and 9%
same,Population Mitochondria Different-Phenotype (%),[3],2% and 4%
same,Population Normal (%),[3],99% and 97%
same,Population Pyknosed Nuclei (%),[3],8% and 9%
same,Population Tubulin-Different-Phenotype (%),[3],1% and 4%
same,Total Cell Count,[3],328 and 168
same,Population Apoptotic (%),[4],78% and 69%
same,Population Fragmented Nuclei (%),[4],19% and 16%
same,Population Healthy Nuclei (%),[4],49% and 61%
same,Population Hoechst High Intensity Objects (%),[4],5% and 2%
same,Population Membrane Permeable-Phenotype (%),[4],69% and 42%
same,Population Mitochondria Different-Phenotype (%),[4],58% and 51%
same,Population Mitotic Cells (%),[4],21% and 30%
same,Population Normal (%),[4],94% and 97%
same,Population Pyknosed Nuclei (%),[4],31% and 21%
same,Population Tubulin-Different-Phenotype (%),[4],77% and 57%
same,Total Cell Count,[4],218 and 110
same,Population Apoptotic (%),[5],88% and 86%
same,Population Fragmented Nuclei (%),[5],17% and 21%
same,Population Healthy Nuclei (%),[5],75% and 65%
same,Population Hoechst High Intensity Objects (%),[5],2% and 1%
same,Population Membrane Permeable-Phenotype (%),[5],4% and 8%
same,Population Mitochondria Different-Phenotype (%),[5],3% and 4%
same,Population Mitotic Cells (%),[5],11% and 13%
same,Population Normal (%),[5],97% and 98%
same,Population Pyknosed Nuclei (%),[5],7% and 12%
same,Population Tubulin-Different-Phenotype (%),[5],2% and 5%
same,Total Cell Count,[5],504 and 247
same,Population Apoptotic (%),[6],83% and 80%
same,Population Fragmented Nuclei (%),[6],24%
same,Population Healthy Nuclei (%),[6],43% and 48%
same,Population Hoechst High Intensity Objects (%),[6],9% and 6%
same,Population Membrane Permeable-Phenotype (%),[6],51%
same,Population Mitochondria Different-Phenotype (%),[6],46% and 63%
same,Population Mitotic Cells (%),[6],16% and 20%
same,Population Normal (%),[6],90% and 93%
same,Population Pyknosed Nuclei (%),[6],32% and 27%
same,Population Tubulin-Different-Phenotype (%),[6],49% and 57%
same,Total Cell Count,[6],244 and 115

# Reference: ChEMBL document CHEMBL5724801, “EUbOPEN Chemogenomics Library - Multiplex” (2024)
